Results reported in ChEMBL document CHEMBL1132227, “Low-molecular-weight peptidic and cyclic antagonists of the receptor for the complement factor C5a” (J Med Chem, 1999).

Columns and labels:
[1] = biological target: T1, C5a anaphylatoxin chemotactic receptor 1 (Homo sapiens, UniProt P21730); test: (§1) Inhibition of binding of [125I]C5a to human polymorphonuclear leukocyte C5a receptor
T1 sequence (P21730 whole entry): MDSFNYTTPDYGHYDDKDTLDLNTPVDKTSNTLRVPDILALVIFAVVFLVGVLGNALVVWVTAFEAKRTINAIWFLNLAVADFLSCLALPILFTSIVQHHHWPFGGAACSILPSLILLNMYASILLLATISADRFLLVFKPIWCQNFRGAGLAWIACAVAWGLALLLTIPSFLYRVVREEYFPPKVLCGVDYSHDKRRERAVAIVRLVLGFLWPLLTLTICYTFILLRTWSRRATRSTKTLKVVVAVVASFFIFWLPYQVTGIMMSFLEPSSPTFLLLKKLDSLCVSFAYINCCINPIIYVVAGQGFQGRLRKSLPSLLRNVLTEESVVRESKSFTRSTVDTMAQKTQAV
Summary of the method: (§2)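 Competition binding on fresh human PMNs (0.2 × 10⁶) with [¹²⁵I]C5a (~50 pM). Buffer: 50 mM HEPES, 1 mM CaCl₂, 5 mM MgCl₂, 0.5% BSA, 0.1% bacitracin, 100 μM PMSF. Incubated 60 min at 4 °C, then filtered, washed and γ-counted. Nonspecific binding defined with 1 mM peptide or 100 nM C5a.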

[2] = biological target: T1, C5a anaphylatoxin chemotactic receptor 1; test: as §1; summary of the method: as §2; remark: listed apart in the source
[3] = organism: Homo sapiens; test: (§3) Concentration of peptide resulting in 50% inhibition of C5a (100 nM) causing the release of MPO from polymorphonuclear leukocytes; type: functional, organism-based
Summary of the method: (§4)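 Freshly isolated human PMNs primed with cytochalasin B (10 µg/mL, 10 min, 37 °C). Cells (4 × 10⁶/mL) preincubated 10 min at 37 °C with peptide in Hank's balanced salt solution with 0.1% gelatin. Challenged with C5a (100 nM) for 10 min. Myeloperoxidase read-out: pH 6.8 phosphate buffer, dimethoxybenzidine/H₂O₂, stopped at 20 min with sodium azide. A450 corrected for no-peptide controls.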

[4] = organism: Homo sapiens; test: as §3; type: functional, organism-based; summary of the method: as §4; remark: listed apart in the source
[5] = biological target: T1, C5a anaphylatoxin chemotactic receptor 1; test: (§5) Inhibition of binding of [125I]C5a to human polymorphonuclear leukocyte(PMN) C5a anaphylatoxin chemotactic receptor
Summary of the method: (§6)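 Competition binding on freshly isolated whole human PMNs (0.2 × 10⁶/well) against ~50 pM [125I]C5a, with unlabeled peptide or recombinant human C5a as competitor. Buffer: 50 mM HEPES, 1 mM CaCl2, 5 mM MgCl2, 0.5% BSA, 0.1% bacitracin, 100 μM PMSF. Incubated 60 min at 4 °C, then filtered, washed once and gamma-counted. Nonspecific binding set with 1 mM peptide or 100 nM C5a.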

[6] = biological target: T1, C5a anaphylatoxin chemotactic receptor 1; test: as §5; summary of the method: as §6; remark: listed apart in the source

Work on NCCCC[C@H](NC(=O)[C@H](Cc1ccccc1)NC(=O)[C@@H](N)CCCCN)C(=O)N1CCCC1C(=O)N[C@H](CC1CCCCC1)C(=O)N[C@@H](Cc1c[nH]c2ccccc12)C(=O)N[C@H](CCCN=C(N)N)C(=O)O (single isomer, unassigned) yielded an IC50 [1] of 2.63 µM, an IC50 [2] of 2.6 µM and an IC50 [3] of 0.269 µM. It also gave an IC50 [4] of 0.3 µM.

For CC(=O)N[C@@H](Cc1ccccc1)C(=O)N[C@@H](CCCCN)C(=O)N1CCCC1C(=O)N[C@H](CC1CCCCC1)C(=O)N[C@@H](CC1c2ccccc2-c2ccccc21)C(=O)N[C@H](CCCN=C(N)N)C(=O)O (single isomer, unassigned; 16b), the IC50 [1] was over 115 µM and the IC50 [2] was 116 µM.

For CN1C(=O)[C@@H](CCCN=C(N)N)NC(=O)[C@H](Cc2c[nH]c3ccccc23)NC(=O)[C@@H](CC2CCCCC2)NC(=O)[C@@H]2CCCN2C(=O)[C@H](Cc2c[nH]c3ccccc23)NC(=O)[C@@H]1Cc1ccccc1, the IC50 [1] was 2.95 µM, the IC50 [2] was 3 µM and the IC50 [3] was 1.51 µM. For the same compound, the IC50 [4] was 2.1 µM.

N=C(N)NCCC[C@H]1NC(=O)[C@H](Cc2c[nH]c3ccccc23)NC(=O)[C@@H](CC2CCCCC2)NC(=O)[C@@H]2CCCN2C(=O)[C@H](Cc2c[nH]c3ccccc23)NC(=O)[C@H](Cc2ccccc2)NC1=O showed an IC50 [1] of over 42.7 µM.

Work on CC(=O)N[C@@H](Cc1ccccc1)C(=O)N[C@@H](CCCCN)C(=O)N1CCCC1C(=O)N[C@H](CC1CCCCC1)C(=O)N[C@@H](CC1c2ccccc2-c2ccccc21)C(=O)N[C@H](CCCN=C(N)N)C(=O)O (single isomer, unassigned; 16a) yielded an IC50 [1] of over 51.3 µM and an IC50 [2] of 51 µM.

For CN[C@@H](Cc1ccccc1)C(=O)N[C@@H](CCCCN)C(=O)N1CCCC1C(=O)N[C@H](CC1CCCCC1)C(=O)N[C@@H](Cc1c[nH]c2ccccc12)C(=O)N[C@@H](CCCN=C(N)N)C(=O)O (single isomer, unassigned), the IC50 [3] was 1.95 µM and the IC50 [4] was 2 µM.

In the case of CCCC[C@H](NC(=O)[C@H](Cc1ccccc1)NC(C)=O)C(=O)N1CCCC1C(=O)N[C@H](CC1CCCCC1)C(=O)N[C@@H](Cc1c[nH]c2ccccc12)C(=O)N[C@H](CCCN=C(N)N)C(=O)O (single isomer, unassigned), the IC50 [1] is reported as 3.55 µM, the IC50 [2] is reported as 3.6 µM and the IC50 [3] is reported as 1.41 µM. The IC50 [4] was 1.4 µM.

C[C@H](N)C(=O)N[C@@H](CCCCN)C(=O)N1CCCC1C(=O)N[C@H](CC1CCCCC1)C(=O)N[C@@H](Cc1c[nH]c2ccccc12)C(=O)N[C@H](CCCN=C(N)N)C(=O)O (single isomer, unassigned) gave an IC50 [1] of over 1000 µM and an IC50 [2] of over 1000 µM.

NC(N)=NCCC[C@@H](NC(=O)[C@H](Cc1c[nH]c2ccccc12)NC(=O)[C@@H](CC1CCCCC1)NC(=O)C1CCCN1C(=O)[C@H](Cc1c[nH]c2ccccc12)NC(=O)[C@@H](N)Cc1ccccc1)C(=O)O (single isomer, unassigned) showed an IC50 [5] of 5.9 µM, an IC50 [6] of 5.89 µM and an IC50 [3] of 0.316 µM. It also gave an IC50 [4] of 0.3 µM.

In the case of CC(=O)N[C@@H](Cc1ccccc1)C(=O)N[C@@H](CCCCN)C(=O)N1CCCC1C(=O)N[C@H](CC1CCCCC1)C(=O)N[C@@H](Cc1c[nH]c2ccccc12)C(=O)N[C@H](CCCN=C(N)N)C(=O)O (single isomer, unassigned), the IC50 [1] is reported as 4.79 µM and the IC50 [2] is reported as 4.8 µM.

With CN[C@@H](Cc1ccccc1)C(=O)N[C@@H](CCCCN)C(=O)N1CCCC1C(=O)N[C@H](CC1CCCCC1)C(=O)N[C@@H](Cc1c[nH]c2ccccc12)C(=O)N[C@H](CCCN=C(N)N)C(=O)O (single isomer, unassigned) the IC50 [3] was 0.107 µM and the IC50 [4] was 0.1 µM.

With CC(=O)N[C@@H](Cc1ccccc1)C(=O)N[C@@H](CCCN)C(=O)N1CCCC1C(=O)N[C@H](CC1CCCCC1)C(=O)N[C@@H](Cc1c[nH]c2ccccc12)C(=O)N[C@H](CCCN=C(N)N)C(=O)O (single isomer, unassigned) the IC50 [1] was 0.794 µM, the IC50 [2] was 0.8 µM and the IC50 [3] was 0.191 µM. For the same compound, the IC50 [4] was 0.2 µM.

With CC(C)[C@H](NC(=O)[C@H](CO)NC(=O)[C@H](Cc1c[nH]cn1)NC(=O)[C@H](CCCCN)NC(=O)[C@H](Cc1ccc(O)cc1)NC(=O)[C@@H](N)CCCCN)C(=O)N[C@H](C(=O)N[C@@H](CCCCN)C(=O)N[C@@H](CCCCN)C(=O)NCCCCC(=O)N[C@@H](Cc1ccccc1)C(=O)N[C@@H](CCCCN)C(=O)N1CCC[C@H]1C(=O)N[C@H](CC1CCCCC1)C(=O)N[C@@H](Cc1c[nH]c2ccccc12)C(=O)N[C@H](CCCN=C(N)N)C(=O)O)C(C)C the IC50 [1] was 1.23 µM, the IC50 [2] was 1.2 µM and the IC50 [3] was 0.245 µM. It also gave an IC50 [4] of 0.2 µM.

Work on C[C@H](NC(=O)[C@@H](N)Cc1ccccc1)C(=O)N1CCCC1C(=O)N[C@H](CC1CCCCC1)C(=O)N[C@@H](Cc1c[nH]c2ccccc12)C(=O)N[C@H](CCCN=C(N)N)C(=O)O (single isomer, unassigned) yielded an IC50 [1] of 9.12 µM, an IC50 [2] of 9 µM and an IC50 [3] of 3.63 µM. For the same compound, the IC50 [4] was 3.7 µM.

NCCCC[C@H](NC(=O)[C@@H](N)Cc1ccccc1)C(=O)N[C@@H](Cc1ccccc1)C(=O)N[C@@H](CCCCN)C(=O)N1CCC[C@H]1C(=O)N[C@H](CC1CCCCC1)C(=O)N[C@@H](Cc1c[nH]c2ccccc12)C(=O)N[C@H](CCCN=C(N)N)C(=O)O was tested, and the IC50 [1] was 4.57 µM, the IC50 [2] was 4.6 µM and the IC50 [3] was 0.501 µM. The IC50 [4] was 0.5 µM.

In the case of NCCCC[C@H](NC(=O)[C@@H](N)Cc1ccccc1)C(=O)N1CCCC1C(=O)N[C@H](CC1CCCCC1)C(=O)N[C@@H](Cc1c[nH]c2ccccc12)C(=O)N[C@H](CCCN=C(N)N)C(=O)O (single isomer, unassigned), the IC50 [1] is reported as 1.95 µM, the IC50 [2] is reported as 2 µM and the IC50 [3] is reported as 6.76 µM. The IC50 [4] was 6.8 µM.

Compound CC(C)[C@H](NC(=O)[C@H](CO)NC(=O)[C@H](Cc1c[nH]cn1)NC(=O)[C@H](CCCCN)NC(=O)[C@H](Cc1ccc(O)cc1)NC(=O)[C@@H](N)CCCCN)C(=O)N[C@H](C(=O)N[C@@H](CCCCN)C(=O)N[C@@H](CCCCN)C(=O)NCCCCC(=O)NCC(=O)NCC(=O)NCC(=O)NCC(=O)N[C@@H](Cc1ccccc1)C(=O)N[C@@H](CCCCN)C(=O)N1CCC[C@H]1C(=O)N[C@H](CC1CCCCC1)C(=O)N[C@@H](Cc1c[nH]c2ccccc12)C(=O)N[C@H](CCCNC(=N)N)C(=O)O)C(C)C has an IC50 [1] of over 0.174 µM, an IC50 [2] of 0.2 µM and an IC50 [3] of 0.0724 µM. The IC50 [4] was 0.07 µM.
